Rows were chosen to be rich in hits. Some 2.3% of all compounds tested hit in one or more screens of this group.
T cell modulator – modulators of CD8 T cell-vesicle binding, primary screen, mouse 2C CD8+ T cells, flow cytometry; AID 2052, 2009; response (vesicle binding), % at 7 µM; 2C CD8+ T cell-vesicle binding; stronger effect = lower value; 330,000 tested, 0.068% active;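 active means response, share of CD8 T cells binding vesicles, and their 90th percentile fluorescence all below set limits, cut at about 80% in these data, passing the limit was not always enough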;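 further: values below 100% mean blocked vesicle binding to the CD8+ T cells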
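Material: 2C TCR transgenic mouse naive CD8+ T cells, MACS-purified. Also added: QL9-charged Drosophila Ld/ICAM-1/B7-1 vesicles. Timing: binding 1.5 h at 37 °C. Measured by: high-throughput flow cytometry with anti-B7-1 and anti-CD8 staining. Read-out: percent CD8+ FL2 mean versus row control. Controls: Unloaded micro-vesicles (low), QL9 vesicles with 0.7% DMSO (high).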
Pemphigus Ab inh – inhibitors of pemphigus antibody binding to DSG3, primary screen, biochemical, bead-based, flow cytometry, scFv-GFP; Desmoglein-3 (Homo sapiens), P32926; DSG3-coupled beads, scFv-anti-DSG3-GFP binding; stronger effect = lower value; binding (percent of control), % at 10 µM; 310,000 tested, 0.48% active; AID 588358, 2011;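 active means binding more than 3 SD below its plate's average and above zero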;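 further: hits lower antibody fragment binding to DSG3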
Target sequence (P32926 whole entry, looked up, the tested form may be a part): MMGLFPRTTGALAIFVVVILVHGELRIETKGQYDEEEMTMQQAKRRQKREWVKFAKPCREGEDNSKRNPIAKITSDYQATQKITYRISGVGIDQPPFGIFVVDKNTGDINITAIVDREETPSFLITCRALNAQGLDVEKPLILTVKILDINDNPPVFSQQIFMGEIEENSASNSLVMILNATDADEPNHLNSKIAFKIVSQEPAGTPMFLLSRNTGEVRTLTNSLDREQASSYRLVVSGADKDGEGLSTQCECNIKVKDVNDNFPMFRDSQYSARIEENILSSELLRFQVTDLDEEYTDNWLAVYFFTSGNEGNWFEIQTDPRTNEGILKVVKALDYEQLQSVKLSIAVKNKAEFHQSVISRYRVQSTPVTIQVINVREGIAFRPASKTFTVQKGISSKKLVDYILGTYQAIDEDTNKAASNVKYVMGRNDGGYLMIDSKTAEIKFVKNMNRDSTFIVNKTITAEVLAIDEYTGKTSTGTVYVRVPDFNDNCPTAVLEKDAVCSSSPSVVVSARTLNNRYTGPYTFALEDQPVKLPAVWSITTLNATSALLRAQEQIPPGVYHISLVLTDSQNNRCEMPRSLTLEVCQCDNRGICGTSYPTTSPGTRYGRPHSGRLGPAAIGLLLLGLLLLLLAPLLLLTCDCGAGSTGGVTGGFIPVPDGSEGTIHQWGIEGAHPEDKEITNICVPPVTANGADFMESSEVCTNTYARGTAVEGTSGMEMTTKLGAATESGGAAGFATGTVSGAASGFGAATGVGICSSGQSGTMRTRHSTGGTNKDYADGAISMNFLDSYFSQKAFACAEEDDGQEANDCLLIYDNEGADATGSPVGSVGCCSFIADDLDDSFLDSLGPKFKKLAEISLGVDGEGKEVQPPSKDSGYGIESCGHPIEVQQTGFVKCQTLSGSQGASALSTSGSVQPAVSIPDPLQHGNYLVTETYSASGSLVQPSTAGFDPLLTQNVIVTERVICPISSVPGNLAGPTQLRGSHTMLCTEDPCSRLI
GPR7 antag – GPR7 receptor antagonists, primary screen, cell-based, fluorescence, single concentration. GPR7-expressing cells, fluorescence antagonist assay. inhibition, % at 4.4 µM. Neuropeptides B/W receptor type 1 (Homo sapiens), P48145. 290,000 tested, 1.1% active; in the data active means inhibition above about 16%, passing the limit was not always enough;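 further: cells stimulated with the agonist NPW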
CHT block – inhibitors of human choline transporter CHT; B-score at 10 µM; AID 488975, 2010; 310,000 tested, 0.86% active; CHT-expressing cells, membrane potential dye, choline response; stronger effect = lower value;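 active means B-score over 3 SD under the library average, and starting fluorescence ratio not unusually high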;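 further: choline stimulus applied at its EC90 after an EC20 pre-addition; B-score computed on integrated fluorescence ratio after choline addition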
CHT allo act – CHT positive allosteric modulators, primary screen, cell-based, membrane potential dye, choline EC20; B-score at 10 µM; CHT-expressing cells; stronger effect = higher value; LV-AA mutant CHT in HEK293 cells; High affinity choline transporter 1 (Homo sapiens), Q9GZV3; 310,000 tested, 0.49% active;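 active means initial fluorescence not abnormally high and integrated response B-score, plate-corrected, over 3 SD above library mean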
p-CIP stab down – p/CIP-EGFP fusion destabilizers, primary screen, fluorescence, F442A cells; Q05BA5; 16 h; decrease of EGFP signal, % at 10 µM; 290,000 tested, 0.01% active;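 active means EGFP signal decrease of at least 30% at 10 µM or well 3 SD below plate mean, unless failing retest; inactive means the rest, including hits failing retest or dose response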
CHT inh conf – CHT inhibitors, confirmation, cell-based, membrane potential dye, duplicate. shares compounds with CHT block. CHT-expressing cells, choline membrane potential dye; LV-to-AA substituted CHT, HEK293 cells. CHT activity remaining % of control (stronger effect = lower value), % at 10 µM. 2,400 tested, 70% active;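 active means choline transporter activity left, mean of duplicates at 10 µM, below buffer-only control mean minus 3 SD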;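 further: depolarization triggered by choline at its EC90 following an EC20 pre-addition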
HEK293 MPD ctr – membrane potential effects in parental HEK293, counter-screen for CHT inhibitor project, cell-based, membrane potential dye. shares compounds with CHT block. choline response; active = decrease or increase beyond buffer ±3SD. membrane potential ratio readout (active if shifted either direction beyond buffer ±3SD; no single direction) at 10 µM. 2,400 tested, 4% active. AID 493222, 2011;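 further: parental cells lack the transporter so any hit is non-specific; ratio is peak minus trough fluorescence over baseline after EC90 choline challenge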
CHT act confirm – CHT activators, confirmation, cell-based, membrane potential dye, duplicate | shares compounds with CHT allo act | 2,500 tested, 91% active | activation, % at 10 µM | CHT-expressing cells, membrane potential dye fluorescence (FDSS); % of choline EC20–EC90 response window; HEK293 expressing CHT LV-AA mutant; choline added at its EC20 | AID 504833, 2011;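 active means primary screen active, with duplicate mean activation above negative control mean plus 3 SD, cut at about 11% in these data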
HEK293 MP dye – membrane potential response in parental HEK293 cells, counter-screen for CHT activator project, cell-based, membrane potential dye; ratio readout change at 10 µM, hits read low; shares compounds with CHT allo act; membrane potential dye fluorescence (FDSS); measured after EC20 choline addition; AID 623908, 2012; 2,500 tested, 62% active;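 active means duplicate-averaged ratio beyond 3 SD from buffer wells, up or down, though filed actives are nearly all decreases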
Of the large screens only hits and unclear results are named; the others gave an inactive call (follow-up assays come after a bar, where shown).

COc1cc(-c2nnc(SCC(=O)N(Cc3ccccc3)C(C)(C)C)o2)cc(OC)c1OC	CHT allo act 7.93 | CHT act confirm inactive | HEK293 MP dye inactive
O=C1NC(=O)C2(N1)C(=O)c1cccc3cccc2c13 (centres undefined)	none (no result: T cell modulator, GPR7 antag, CHT block, CHT allo act, p-CIP stab down)
O=C(c1ccc(N2CCCC2=O)cc1)N1CCN(c2cccc(C(F)(F)F)c2)CC1	none (no result: T cell modulator, GPR7 antag, CHT block, CHT allo act, p-CIP stab down)
Oc1c(/C=N/c2ccccn2)sc2ccccc12	CHT block -8.2 | CHT inh conf inactive | HEK293 MPD ctr inactive
Cc1ccccc1-n1c(SC(C)C(=O)NCC2CCCO2)nnc1-c1ccncc1 (centres undefined)	none (no result: T cell modulator, GPR7 antag, CHT block, CHT allo act, p-CIP stab down)
O=C(CCc1nc2ccccc2n1-c1ccccc1)NCCO	none
CCCCCC(=O)N1C[C@@H](O)[C@H](n2cc(COC(=O)c3ccccc3)nn2)C[C@@H]1c1ccccc1	none (no result: T cell modulator, GPR7 antag, CHT block, CHT allo act, p-CIP stab down)
CCN1C(=O)[C@H]2[C@@H](c3ccc(C)cc3)N[C@]3(CCCN(CCC(C)C)C3=O)[C@H]2C1=O	none (no result: T cell modulator, GPR7 antag, CHT block, CHT allo act, p-CIP stab down)
CCCCC(c1nnnn1CC1CCCO1)N1CCN(c2cc(Cl)ccc2C)CC1 (centres undefined)	none (no result: T cell modulator, CHT block, CHT allo act)
COC(=O)CCCC1=CC2=C(c3ccccc3)C(=O)C(C)(OC(=O)C3CCCC3)C(=O)C2=CN1C1CCCC1 (centres undefined)	CHT allo act 11 (no result: GPR7 antag) | CHT act confirm 36 | HEK293 MP dye inactive
O=C(COC(=O)c1ccc2c(c1)OCCO2)NCc1ccc(Cl)cc1	none (no result: T cell modulator, GPR7 antag, CHT block, CHT allo act, p-CIP stab down)
N#CCCN(Cc1cccnc1)CN1C(=O)c2ccccc2C1=O	none (no result: T cell modulator, GPR7 antag, CHT block, CHT allo act, p-CIP stab down)
O=C(CC1CCCC1)NCCS(=O)(=O)N1CCN(c2ccccc2)CC1	none (no result: T cell modulator, GPR7 antag, CHT block, CHT allo act, p-CIP stab down)
C[C@@H]1CN([C@@H](C)CO)C(=O)CCCn2nncc2CO[C@H]1CN(C)S(=O)(=O)c1ccccc1C#N	none (no result: T cell modulator, GPR7 antag, CHT block, CHT allo act, p-CIP stab down)
COc1ccc2c(c1)c(C(=O)CN1CCC(C(N)=O)CC1)c(C)n2C	CHT allo act 6.3 | CHT act confirm 65 | HEK293 MP dye -51
CNCC(=O)N1CCN(c2ncc(C(F)(F)F)cc2Cl)CC1	none
Cc1nnc(C)n1/N=C/c1cc2ccccc2nc1Cl	CHT allo act 8.59 | CHT act confirm 50.8 | HEK293 MP dye -54.6
CCCC1=NN2C(=N)/C(=C\c3ccc(SCc4ccco4)o3)C(=O)N=C2S1	CHT block -5.8 | CHT inh conf 69% | HEK293 MPD ctr inactive
c1ccc(CN2CCC(Nc3nc(-c4ccccc4)nc4ccccc34)CC2)cc1	CHT block -6.3 | CHT inh conf inactive | HEK293 MPD ctr inactive
CCCn1c(=N)c(C#N)cc2c(=O)n3cccc(C)c3nc21	CHT allo act 8.32 (no result: Pemphigus Ab inh) | CHT act confirm 49.4 | HEK293 MP dye -38.3
CCN1CCN(c2oc(COc3ccc(-c4ccccc4)cc3)nc2C#N)CC1	none
CN1C2=NCCN2C(=O)c2ccccc21	CHT allo act 9.4 | CHT act confirm 29 | HEK293 MP dye -52
COc1ccc(NC(=O)NC2(C(=O)N3CCCC(C)C3)CCCCC2)cc1 (centres undefined)	none
CC(NC(=O)c1cccc(OC2CCN(C(=O)C3CC3)CC2)c1)c1ccc(F)cc1 (centres undefined)	CHT block -6.28 | CHT inh conf 37.6% | HEK293 MPD ctr inactive
CC(=O)C1=C(O)C(=O)N(Cc2ccccc2)C1c1ccccc1F (centres undefined)	CHT block -8.4 | CHT inh conf inactive | HEK293 MPD ctr inactive
O=C(NCC(c1ccco1)N1CCCC1)c1ccccc1Sc1ccc(C(F)(F)F)cc1[N+](=O)[O-] (centres undefined)	none (no result: GPR7 antag, p-CIP stab down) | CHT act confirm 26 | HEK293 MP dye inactive
Cc1cc(N2CCC(C)CC2)nc2cccc(O)c12	CHT allo act 6.8 | CHT act confirm 18 | HEK293 MP dye -54
Cc1ccn2cc(CCNS(=O)(=O)c3ccc4c(c3)OCCO4)nc2c1	none | CHT act confirm 25 | HEK293 MP dye inactive
O=C1CC2(CCN(C(=O)c3ccc(Cl)cc3)CC2)Oc2ccccc21	none (no result: GPR7 antag, p-CIP stab down)
COc1ccc([C@H]2/C=C\CN(C(=O)CC(C)(C)C)[C@@H](C)C(=O)N2Cc2ccc(F)cc2)cc1	CHT allo act 9.03 (no result: GPR7 antag, p-CIP stab down) | CHT act confirm 24.7 | HEK293 MP dye inactive
O=C(CN1CCN(CC(=O)Nc2ccc3c(c2)OC2(CCCCC2)O3)CC1)Nc1cccc(F)c1	none (no result: T cell modulator, GPR7 antag, CHT block, CHT allo act, p-CIP stab down)
CCN(Cc1ccccc1)C(=O)CSc1ncn[nH]1	none
COc1cc(C=C2NC(=O)NC2=O)ccc1O	none (no result: T cell modulator, GPR7 antag, CHT block, CHT allo act, p-CIP stab down)
CC[n+]1c(C)sc2cc(OC)ccc21	none | CHT act confirm 29 | HEK293 MP dye -62
C/C=C(\C)CN1CCC(Oc2cccc(C(=O)NCc3ccccn3)c2)CC1	CHT block -9.07 | CHT inh conf 21.1% | HEK293 MPD ctr inactive
Cc1ccc(C)c(N(C)S(=O)(=O)c2cccc3nsnc23)c1	CHT block -5.2 | CHT inh conf inactive | HEK293 MPD ctr inactive
CCCCCCCCCCCCN1[C@@H](CC(=O)O)c2cc(C(F)(F)F)ccc2S1(=O)=O	CHT block -7.3 (no result: GPR7 antag, p-CIP stab down) | CHT inh conf 44% | HEK293 MPD ctr inactive
CC1=C(c2ccccc2)SC2=NCCN21	none | CHT act confirm 54.7 | HEK293 MP dye -55.9
C/C(CC(=O)Nc1ccc2c(c1)OCCO2)=N\NC(=O)c1ccccc1Cl	none
